Source: ChEMBL document CHEMBL1148479, “Antineoplastic agents. 520. Isolation and structure of irciniastatins A and B from the Indo-Pacific marine sponge Ircinia ramosa” (2004)
≈ marks a conversion by molar mass, not a printed value.

Legend:
Type in all cases: functional
BXPC-3 = assay: Compound was tested for cancer cell line growth inhibition against human pancreas (BXPC-3) cell line
Procedure, shortened: (§1)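 NCI sulforhodamine B protocol. Cells in 5% fetal bovine serum/RPMI1640 are seeded in 96-well plates and incubated 24 h, then exposed to serial compound dilutions for 48 h. Cells are fixed with trichloroacetic acid, stained with SRB and read by microplate reader. GI50 is the concentration giving a 50% reduction in net protein increase, calculated from optical density.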

Cryptococcus neoformans = assay: Compound was tested for minimum inhibitory concentration against Cryptococcus neoformans ATCC 90112
Procedure, shortened: (§2)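 Standard broth microdilution susceptibility method. The fungal test follows the M27-A yeast reference standard. MIC is the lowest concentration that inhibits all visible growth of the organism (optically clear wells).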

DU-145 = assay: Compound was tested for cancer cell line growth inhibition against human prostate (DU-145) cell line; procedure, shortened: as §1
HUVEC = assay: Compound was tested for cancer cell line growth inhibition against human umbilical vein endothelial cells
KM-20L2 = assay: Compound was tested for cancer cell line growth inhibition against human colon (KM20L2) cell line; procedure, shortened: as §1
MCF7 = assay: Compound was tested for cancer cell line growth inhibition against human breast (MCF-7) cell line; procedure, shortened: as §1
NCI-H460 = assay: Compound was tested for cancer cell line growth inhibition against lung cancer cells (NCI-H460); settings: Homo sapiens; procedure, shortened: as §1
Neisseria gonorrhoeae = assay: Compound was tested for minimum inhibitory concentration against Neisseria gonorrhoeae ATCC 49226; procedure, shortened: as §2
P388 = assay: Compound was tested for cancer cell line growth inhibition against murine P388 leukemia cell line; settings: Mus musculus
Procedure, shortened: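 Murine P388 leukemia cells are grown in 10% horse serum/Fisher medium for 24 h, then incubated 48 h with serial compound dilutions. Cells are counted on a particle counter, and ED50 for growth inhibition is calculated from the counts.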

SF-268 = assay: Compound was tested for cancer cell line growth inhibition against human central nervous system (SF268) cell line; procedure, shortened: as §1

C=C(C)CC(OC)[C@H](O)C(=O)N[C@@H](OC)[C@@H]1C[C@@H](O)C(C)(C)[C@@H](C[C@H](O)[C@@H](C)[C@H]2Cc3c(C)c(O)cc(O)c3C(=O)O2)O1 (stereo not given in full) [IRCINIASTATIN A]
GI50 (BXPC-3): 0.5 ng/mL (≈ 0.82 nM)
MIC (Cryptococcus neoformans): 16000 ng/mL (≈ 26200 nM)
GI50 (DU-145): 1.6 ng/mL (≈ 2.62 nM)
GI50 (HUVEC): < 0.5 ng/mL
GI50 (KM-20L2): 2.1 ng/mL (≈ 3.44 nM)
GI50 (MCF7): 0.66 ng/mL (≈ 1.08 nM)
GI50 (NCI-H460): 0.73 ng/mL (≈ 1.2 nM)
MIC (Neisseria gonorrhoeae): 64000 ng/mL (≈ 105000 nM)
GI50 (P388): 6 ng/mL (≈ 9.84 nM)
GI50 (SF-268): 1.2 ng/mL (≈ 1.97 nM)
